RBBP9 inh – inhibitors of human serine hydrolase RBBP9; AID 1515; 0.2% of 220,000 active; O75884; inhibition, % at 7.94 µM; recombinant RBBP9, FP-Rh probe fluorescence polarization;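 active means inhibition above the campaign mean of all tested compounds plus 3 SD, cut at about 14% in these data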;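 further: plate controls were DMSO wells with RBBP9 for no effect and wells lacking RBBP9 protein for full effect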
Target sequence (O75884 whole entry, looked up): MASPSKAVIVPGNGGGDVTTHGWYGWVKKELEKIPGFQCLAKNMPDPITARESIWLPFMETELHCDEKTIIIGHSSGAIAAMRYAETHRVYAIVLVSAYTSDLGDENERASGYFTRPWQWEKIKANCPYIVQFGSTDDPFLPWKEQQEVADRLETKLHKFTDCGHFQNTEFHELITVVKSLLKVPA
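Test system – recombinant human RBBP9 · Input – RBBP9 2.5 µM in dispensing solution, pre-mixing · Medium – Tris buffer pH 8.0, NaCl, Pluronic · Schedule – preincubation 30 min plus labeling 45 min at 25 °C · Measured by – fluorescence polarization · Measure – % inhibition · Controls – DMSO and no-protein wells · Replicates – one well per compound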
WT yeast gro inh – growth inhibition of WT yeast, mitochondrial fusion screen; inhibition, % at 10 µM; AID 1362; mitochondrial fusion phenotypic screen, WT strain; 2.1% of 190,000 active; in the data active means inhibition above about 58%; tested in S. cerevisiae
14-3-3 Bad PPI – disrupts binding of bovine 14-3-3 zeta to phospho-Bad peptide; P63103; TR-FRET 14-3-3zeta/Dy647-pBad peptide displacement, 1 h; inhibition, % at 21.7 µM; 0.71% of 220,000 active; AID 781;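 active means inhibition above about 70%, limit read from the data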;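 further: 0% = full 14-3-3 plus peptide FRET controls and 100% = background without 14-3-3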
eIF4E-4G inh – eIF4E/eIF4G interaction inhibition in translation initiation; P63073+Q04637; TR-FRET eIF4E-eIF4GI(517-606) binding, 2 h; inhibition, % at 21.7 µM; 0.37% of 220,000 active;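 further: 0% = full FRET control wells and 100% = background wells lacking eIF4GI fragment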
EBV gp42 block – EBV gp42 inhibition; Q1HVG2; Fluorescence polarization binding assay, mP read-out; inhibition, % (tested at 21.74 µM); 0.42% of 220,000 active; AID 1085; in the data active means inhibition above about 50%
NCF1 inh – blocks human p47phox regulatory protein of NADPH oxidases | P14598 | 0.53% of 220,000 active | p47phox/p22phox peptide binding, fluorescence polarization, 2 h | inhibition, % at 24.7 µM;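 further: 0% = p47phox with labelled peptide and 100% = labelled peptide alone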
Target sequence (P14598 whole entry, looked up): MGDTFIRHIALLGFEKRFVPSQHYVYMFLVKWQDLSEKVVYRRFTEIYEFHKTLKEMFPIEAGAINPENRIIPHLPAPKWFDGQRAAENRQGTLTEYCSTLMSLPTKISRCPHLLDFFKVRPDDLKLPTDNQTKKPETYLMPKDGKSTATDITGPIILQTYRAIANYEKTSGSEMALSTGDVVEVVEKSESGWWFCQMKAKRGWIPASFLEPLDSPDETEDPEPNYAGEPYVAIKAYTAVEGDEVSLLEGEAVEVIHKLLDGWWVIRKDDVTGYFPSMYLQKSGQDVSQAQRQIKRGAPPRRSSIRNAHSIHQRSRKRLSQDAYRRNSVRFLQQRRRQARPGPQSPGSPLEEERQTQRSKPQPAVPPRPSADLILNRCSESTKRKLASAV
* = called active by the depositor; . = no result shown; [ ] = remark or other dose. An excerpt weighted towards active compounds, which were near 3.7% of everything screened.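 How the source made its calls, unless noted: active means inhibition above about 30% (limit read from the data); inactive means the rest.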

SMILES	RBBP9 inh	WT yeast gro inh	14-3-3 Bad PPI	eIF4E-4G inh	EBV gp42 block	NCF1 inh
CCn1c(CCCCc2n[nH]c(=S)n2CC)n[nH]c1=S	1	5	-1	5	-7	-7
CCN(CC)CC(=O)Nc1cccc(S(=O)(=O)N2CCCC2)c1	11	.	3	-7	-18	0
O=C1c2ccccc2C2=Nc3ccccc3SC(c3ccc(Cl)cc3)C12 (stereo not drawn)	-2	83*	46	0	-11	-28
CC(=O)c1sc2nc(CSc3nnnn3-c3ccccc3)[nH]c(=O)c2c1C	-10	-18	26	31*	23	-33
CCn1cc(CN2CCCC(C(=O)c3ccc(-c4ccccc4)cc3)C2)cn1 (stereo not drawn)	-2	21	32	1	-2	-26
Cc1oc(-c2ccccc2F)nc1CN1CCC(C(=O)NCCC2=CCCCC2)CC1	1	98*	-3	-1	-5	-12
Cc1ccc(C)c(N2CCN(C(=O)c3csc4ccccc34)CC2)c1	6	74*	-4	5	13	-7
O=C1/C(=C/c2ccco2)SC(=S)N1c1cccnc1	2	.	85*	55*	49	-2
COc1ccc(-c2cc(C(=O)N3CC4(C)CC3CC(C)(C)C4)no2)cc1 (stereo not drawn)	-4	20	13	13	-14	3
O=C(COc1cc(O)c2c(=O)cc(-c3ccccc3)oc2c1)c1ccccc1	-10	-12	11	-19	2	-9
CCN(CC)c1ccc(NC2CC(=O)N(CCc3ccc(OC)cc3)C2=O)cc1 (stereo not drawn)	2	.	0	-2	-58	-13
COc1ccc(CC(=O)n2nc(-c3ccccc3)nc2NCc2ccco2)cc1	-1	4	78*	2	-26	-67
COc1ccc(NCC(=O)Nc2ccc(Br)cc2F)c(OC)c1	3	.	-1	3	-6	-1
O=C1Nc2ccc3sc4ccccc4c3c2C1=O	4	.	58	6	58*	8
COc1ccc2nc(N=Nc3c(O)ccc4ccccc34)sc2c1	-3	12	23	-8	-5	34*
CC(C)C1N(C(N)=S)N=CC1(C)C (stereo not drawn)	-12	.	-7	-6	-3	-4
O=[N+]([O-])c1ccccc1S(=O)(=O)NCCC1=CCCCC1	0	71*	3	1	2	-11
O=C(c1ccccc1)N(Cc1ccccc1)c1ccccn1	-1	-9	8	0	-5	-4
CCOC(=O)C1=C2NC(=O)c3ccccc3N2C(=O)C1	-1	-42	-12	-5	-8	-8
Cc1cccc(C)c1OCC(O)Cn1c2ccccc2c2ccccc21 (stereo not drawn)	-1	83*	6	-2	13	-10
COc1ccc(C(=O)N(Cc2nc(-c3ccc(C)cc3)no2)C2CCCCC2)cc1OC	3	65*	-1	-5	14	-15
c1ccc(N2CCN(C3CCSC3)CC2)cc1 (stereo not drawn)	-4	12	71*	-1	-23	-4
Cn1c(CN2CCCC2)nc2cc(NC(=O)c3ccc(Cl)cc3)ccc21	-2	2	-4	0	-13	-3
Cc1ccccc1CN(C)CC(=O)Nc1ccccc1-c1ccccc1	2	79*	-3	2	-18	-28
O=C(NCc1ccc2c(c1)OCO2)c1cccc(Cl)c1	-11	-2	-5	5	0	2
SMILES	RBBP9 inh	WT yeast gro inh	14-3-3 Bad PPI	eIF4E-4G inh	EBV gp42 block	NCF1 inh
CCOC(=O)C1(CCOc2ccccc2)CCN(Cc2ccc(-n3cccn3)cc2)CC1	-6	14	-7	-1	-3	-10
Cc1ncsc1C(=O)N1N=C2/C(=C/c3ccc(N4CCOCC4)cc3)CCCC2C1c1ccc(N2CCOCC2)cc1 (stereo not drawn)	-6	12	33	-1	-46	-69
S=C(NCCN1CCOCC1)NC1CCCC1	-5	0	-7	-5	-4	-5
CCC1CSC(Nc2ccc(C(=O)/C=C/c3ccc(OC)c(OC)c3)cc2)=N1 (stereo not drawn)	-18	64*	14	-6	-3	-134
Cc1nc(COc2ccccc2Cl)sc1-c1ccnc(N)n1	-6	.	17	-1	-15	-10
CCOc1ccc(N=Nc2c(=O)[nH]n3c(=O)cc(C)[nH]c23)cc1	32*	0	9	-7	-23	-35
CC(=O)Nc1ccc(C(=O)N(C)c2ccccc2)cc1	4	0	13	3	-11	-2
O=c1oc2ccccc2nc1/C=C(\O)c1ccc(Br)cc1	-8	.	2	6	64*	-19
Cc1ccc(NC(/C=C/N(C)C)=C/C(=O)C(F)(F)F)c(C)c1	-1	80*	-4	3	15	-11
CCc1cccc(CC)c1NC(=S)NCCc1c(C)[nH]c2ccccc12	-7	68*	-5	2	-4	-9
Cc1cc(Cl)ccc1NC(=O)C1CCN(S(C)(=O)=O)CC1	1	-10	-2	1	-1	.
Cc1nc(N2CCCCC2)c2c(C)c(C(=O)Nc3ccccc3C(F)(F)F)sc2n1	0	66*	-9	0	8	-6
NS(=O)(=O)c1ccc(N2N=C(c3ccc(Br)cc3)CC2c2ccc(F)cc2)cc1 (stereo not drawn)	-2	92*	-5	3	0	2
CC(C)(C)OC(=O)N1CCCN(C(=O)Nc2ccc(C(F)(F)F)cc2)CC1	-3	.	3	-2	-6	-5
CC(=O)Nc1ccc(S(=O)(=O)N2C(=O)c3cccc4cccc2c34)cc1	10	.	6	-13	-11	8
Cc1ccc(CNC(=O)CCc2nc(-c3cccs3)no2)cc1	-10	14	-4	2	-3	200*
C=CCC(CC=C)(NC(=O)c1cccc(C)c1)c1ccccc1	-13	14	2	3	-14	-5
O=C(CC(c1ccccc1)(c1ccccc1)c1ccccc1)N[C@@H](Cc1ccccc1)C(=O)O	5	-7	0	1	-17	-8
CCS(=O)(=O)c1nc(S(=O)(=O)c2ccc(Cl)cc2)c(NCCOC)s1	-12	2	2	-1	2	-4
O=C(N/N=C/c1cc([N+](=O)[O-])ccc1O)c1cccc2cc[nH]c12	-6	.	-5	3	-2	-61
O=C1c2ccccc2-c2nnc(-c3ccc(F)cc3)cc21	-4	35	-10	3	23	46*
CCn1c(=O)c(C(=O)Nc2nc3ccccc3[nH]2)c(O)c2ccccc21	-8	84*	-3	1	-23	-5
